{"source": "paper PMC9073569", "about": "(JAMA Network Open, 2022)", "key": {"[1]": {"details": "cited from earlier work"}, "[2]": {"tested_on": "moderate to severe pruritus in patients receiving hemodialysis", "assay": "24-hour Worst Itching Intensity Numerical Rating Scale", "type": "in vivo, Japanese patients", "details": "week 8; for proportion of 4-point improvement in the NRS score: placebo 36%; for proportion of 3-point improvement in the NRS score: placebo 50%", "in_short": "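Adults aged 20 or older with ESKD on hemodialysis 3 times weekly for at least 12 weeks, with weekly mean NRS above 4, were randomized double-blind. Test compound or placebo was given IV after each dialysis session for 8 weeks. Worst itch over the prior 24 h (0–10) was logged daily in an e-diary and averaged weekly. Proportions improving ≥3 or ≥4 points at week 8 were compared with placebo by Fisher exact test.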"}, "[3]": {"assay": "Plasma concentrations of difelikefalin", "type": "in vivo, Japanese patients", "details": "weeks 1, 4, and 7; LC-MS/MS", "in_short": "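Test compound was given IV at 0.25, 0.5 or 1.0 μg/kg after each hemodialysis session, 3 times weekly, with volume set by dry weight. Plasma was sampled before the first dialysis (weeks 1, 2, 4, 7, 8), 5 min post-dose (weeks 1, 4, 7), before the second dialysis (weeks 1, 4, 7) and 1 h post-dose (week 7). Assay was LC-MS/MS; summaries included geometric means and geometric CV.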"}, "[4]": {"tested_on": "patients with pruritus receiving hemodialysis", "type": "in vivo, Japanese patients", "details": "for Constipation / Death / Malaise / Other serious adverse drug reactions / Pyrexia: placebo 0; for Adverse events leading to Discontinuation / Nausea: placebo 1 (2); for Adverse events leading to Interruption / Arthralgia / Blood pressure decreased / Other serious adverse events: placebo 2 (3); for Dizziness / Procedural hypotension / Somnolence / Vomiting: placebo 3 (5); for Adverse drug reactions / Nasopharyngitis: placebo 7 (11); for Adverse events: placebo 42 (67); for drug-related serious AEs (kind of event): patients recovered after discontinuing or suspending use of the study drug"}, "[5]": {"tested_on": "pruritus in patients receiving hemodialysis", "details": "0.5, 1.0, and 1.5 μg/kg; previous phase 2 trial in the US; cited from earlier work"}, "[6]": {"details": "0.25 μg/kg iv 3 times a week, 8 weeks, n = 61"}, "[7]": {"details": "0.5 μg/kg iv 3 times a week, 8 weeks, n = 61"}, "[8]": {"details": "1.0 μg/kg iv 3 times a week, 8 weeks, n = 62"}}, "note": "Read-outs that look alike come from different tables or passages of the source.", "data": [{"substance": "difelikefalin", "values": [{"measurement": "transfer to the CNS", "setting": "[1]", "value": "limited"}, {"measurement": "proportion of 4-point improvement in the NRS score", "setting": "[2]; 0.25 μg/kg iv 3 times a week, n = 20 of 59", "value": 34, "unit": "%"}, {"measurement": "proportion of 3-point improvement in the NRS score", "setting": "[2]; 0.25 μg/kg iv 3 times a week, n = 31 of 59", "value": 53, "unit": "%"}, {"measurement": "proportion of 4-point improvement in the NRS score", "setting": "[2]; 0.5 μg/kg iv 3 times a week, n = 27 of 53", "value": 51, "unit": "%"}, {"measurement": "proportion of 3-point improvement in the NRS score", "setting": "[2]; 0.5 μg/kg iv 3 times a week, n = 32 of 53", "value": 60, "unit": "%"}, {"measurement": "proportion of 4-point improvement in the NRS score", "setting": "[2]; 1.0 μg/kg iv 3 times a week, n = 23 of 53", "value": 43, "unit": "%"}, {"measurement": "proportion of 3-point improvement in the NRS score", "setting": "[2]; 1.0 μg/kg iv 3 times a week, n = 30 of 53", "value": 57, "unit": "%"}, {"measurement": "plasma difelikefalin concentrations in relation to body weight classification", "setting": "[3]", "value": "No significant differences"}, {"measurement": "Constipation", "setting": "[4]; [6]", "value": "5 (8) No. (%)"}, {"measurement": "Death", "setting": "[4]; [6]", "value": "0 No. (%)"}, {"measurement": "Malaise", "setting": "[4]; [6]", "value": "2 (3) No. (%)"}, {"measurement": "Other serious adverse drug reactions", "setting": "[4]; [6]", "value": "0 No. (%)"}, {"measurement": "Pyrexia", "setting": "[4]; [6]", "value": "2 (3) No. (%)"}, {"measurement": "Adverse events leading to Discontinuation", "setting": "[4]; [6]", "value": "0 No. (%)"}, {"measurement": "Nausea", "setting": "[4]; [6]", "value": "0 No. (%)"}, {"measurement": "Adverse events leading to Interruption", "setting": "[4]; [6]", "value": "0 No. (%)"}, {"measurement": "Arthralgia", "setting": "[4]; [6]", "value": "3 (5) No. (%)"}, {"measurement": "Blood pressure decreased", "setting": "[4]; [6]", "value": "0 No. (%)"}, {"measurement": "Other serious adverse events", "setting": "[4]; [6]", "value": "3 (5) No. (%)"}, {"measurement": "Dizziness", "setting": "[4]; [6]", "value": "3 (5) No. (%)"}, {"measurement": "Procedural hypotension", "setting": "[4]; [6]", "value": "4 (7) No. (%)"}, {"measurement": "Somnolence", "setting": "[4]; [6]", "value": "2 (3) No. (%)"}, {"measurement": "Vomiting", "setting": "[4]; [6]", "value": "1 (2) No. (%)"}, {"measurement": "Adverse drug reactions", "setting": "[4]; [6]", "value": "9 (15) No. (%)"}, {"measurement": "Nasopharyngitis", "setting": "[4]; [6]", "value": "8 (13) No. (%)"}, {"measurement": "Adverse events", "setting": "[4]; [6]", "value": "44 (72) No. (%)"}, {"measurement": "drug-related serious AEs (kind of event)", "setting": "[4]; 0.5 μg/kg group", "value": "Altered state of consciousness"}, {"measurement": "Constipation", "setting": "[4]; [7]", "value": "3 (5) No. (%)"}, {"measurement": "Death", "setting": "[4]; [7]", "value": "0 No. (%)"}, {"measurement": "Malaise", "setting": "[4]; [7]", "value": "2 (3) No. (%)"}, {"measurement": "Other serious adverse drug reactions", "setting": "[4]; [7]", "value": "1 (2) No. (%)"}, {"measurement": "Pyrexia", "setting": "[4]; [7]", "value": "4 (7) No. (%)"}, {"measurement": "Adverse events leading to Discontinuation", "setting": "[4]; [7]", "value": "4 (7) No. (%)"}, {"measurement": "Nausea", "setting": "[4]; [7]", "value": "1 (2) No. (%)"}, {"measurement": "Adverse events leading to Interruption", "setting": "[4]; [7]", "value": "5 (8) No. (%)"}, {"measurement": "Arthralgia", "setting": "[4]; [7]", "value": "5 (8) No. (%)"}, {"measurement": "Blood pressure decreased", "setting": "[4]; [7]", "value": "4 (7) No. (%)"}, {"measurement": "Other serious adverse events", "setting": "[4]; [7]", "value": "8 (13) No. (%)"}, {"measurement": "Dizziness", "setting": "[4]; [7]", "value": "3 (5) No. (%)"}, {"measurement": "Procedural hypotension", "setting": "[4]; [7]", "value": "3 (5) No. (%)"}, {"measurement": "Somnolence", "setting": "[4]; [7]", "value": "3 (5) No. (%)"}, {"measurement": "Vomiting", "setting": "[4]; [7]", "value": "1 (2) No. (%)"}, {"measurement": "Adverse drug reactions", "setting": "[4]; [7]", "value": "9 (15) No. (%)"}, {"measurement": "Nasopharyngitis", "setting": "[4]; [7]", "value": "6 (10) No. (%)"}, {"measurement": "Adverse events", "setting": "[4]; [7]", "value": "47 (77) No. (%)"}, {"measurement": "drug-related serious AEs (kind of event)", "setting": "[4]; 1.0 μg/kg group", "value": "obstruction in the small intestine"}, {"measurement": "Constipation", "setting": "[4]; [8]", "value": "7 (11) No. (%)"}, {"measurement": "Death", "setting": "[4]; [8]", "value": "0 No. (%)"}, {"measurement": "Malaise", "setting": "[4]; [8]", "value": "4 (6) No. (%)"}, {"measurement": "Other serious adverse drug reactions", "setting": "[4]; [8]", "value": "1 (2) No. (%)"}, {"measurement": "Pyrexia", "setting": "[4]; [8]", "value": "0 No. (%)"}, {"measurement": "Adverse events leading to Discontinuation", "setting": "[4]; [8]", "value": "5 (8) No. (%)"}, {"measurement": "Nausea", "setting": "[4]; [8]", "value": "4 (6) No. (%)"}, {"measurement": "Adverse events leading to Interruption", "setting": "[4]; [8]", "value": "5 (8) No. (%)"}, {"measurement": "Arthralgia", "setting": "[4]; [8]", "value": "2 (3) No. (%)"}, {"measurement": "Blood pressure decreased", "setting": "[4]; [8]", "value": "3 (5) No. (%)"}, {"measurement": "Other serious adverse events", "setting": "[4]; [8]", "value": "5 (8) No. (%)"}, {"measurement": "Dizziness", "setting": "[4]; [8]", "value": "5 (8) No. (%)"}, {"measurement": "Procedural hypotension", "setting": "[4]; [8]", "value": "2 (3) No. (%)"}, {"measurement": "Somnolence", "setting": "[4]; [8]", "value": "6 (10) No. (%)"}, {"measurement": "Vomiting", "setting": "[4]; [8]", "value": "4 (6) No. (%)"}, {"measurement": "Adverse drug reactions", "setting": "[4]; [8]", "value": "17 (27) No. (%)"}, {"measurement": "Nasopharyngitis", "setting": "[4]; [8]", "value": "3 (5) No. (%)"}, {"measurement": "Adverse events", "setting": "[4]; 1.0 μg/kg iv 3 times a week, 8 weeks, n = 62, P = .02", "value": "53 (85) No. (%)"}, {"measurement": "changes in clinical laboratory tests, vital signs, and 12-lead electrocardiogram", "setting": "[4]; 0.25, 0.5 and 1.0 μg/kg iv 3 times a week, 8 weeks", "value": "No notable changes"}, {"measurement": "dose response in relation to efficacy", "setting": "[5]", "value": "no clear dose response"}]}]}
